Assay results of several laboratories.
Target: Eukaryotic translation initiation factor 2-alpha kinase 1 (EIF2AK1, Homo sapiens, UniProt Q9BQI3)

C[C@@H](c1cccc(C#N)c1)n1cc(Cl)cc(C(N)=O)c1=N
remaining binding (cell-free assay, competition with immobilised ligand; 1 µM): 95%

C[C@H]1CCN(c2nccc(-c3cnn4ncccc34)n2)C1
remaining binding (binding; 1 µM): 73%

O=C(c1ccc(Nc2ncc(Cl)c(-c3cc4ccccc4s3)n2)cc1)N1CCC(N2CCCC2)CC1
remaining binding (binding, competition with immobilised ligand; 1 µM): 90%

COc1cnc(Nc2cccc(S(N)(=O)=O)c2)nc1N1CCN(c2ccccc2)CC1
remaining binding (binding, competition with immobilised ligand; 1 µM): 100%

C[C@H](c1ccc(F)cc1)N(Cc1cccc(C(=O)O)c1)C(=O)c1cnc2ccccc2c1
remaining binding (cell-free assay, competition with immobilised ligand; 1 µM): 84%

CCN1CCN(Cc2ccc(C(=O)Nc3ccc(C)c(Oc4ccc5c(c4)CC(=O)N5)c3)cc2C(F)(F)F)CC1
remaining binding (binding, competition with immobilised ligand; 1 µM): 100%

Cc1cnn2ncc(-c3ccnc(N(C)C)n3)c2c1
remaining binding (binding; 1 µM): 84%

CS(=O)(=O)N1CCCC(NC(=O)[C@H](CCC2CCCCC2)NC(=O)c2ccc(CNC(=O)c3cnc4ccccn34)cc2)C1 (stereo partly shown)
remaining binding (cell-free assay, competition with immobilised ligand; 0.1 µM): 91%

FC(F)(F)Oc1cccc(-c2cnc3ccc(-c4ccncc4)nn23)c1
remaining binding (cell-free assay, competition with immobilised ligand; 5 µM): 88%

CN(c1nccc(-c2cnn3ncccc23)n1)C1CC1
remaining binding (binding; 1 µM): 100%

CC(=O)C1=C(C)N(c2cccc(C(F)(F)F)c2)C(=O)N[C@@H]1c1ccc(C#N)nc1
remaining binding (cell-free assay, competition with immobilised ligand; 1 µM): 100%

O=C(c1ccc(Nc2nccc(-c3cc4ccccc4s3)n2)cc1)N1CCC(N2CCCC2)CC1
remaining binding (binding, competition with immobilised ligand; 1 µM): 100%

CN(C)c1ncc(F)c(-c2cnn3ncccc23)n1
remaining binding (binding; 1 µM): 100%

O=C(c1ccc(Nc2ncc(Cl)c(-c3ccc(Cl)s3)n2)cc1)N1CCC(N2CCCC2)CC1
remaining binding (binding, competition with immobilised ligand; 1 µM): 86%

COc1ncc2cc3ccccc3nc2c1C#N
remaining binding (cell-free assay, competition with immobilised ligand; 5 µM): 100%

O=C(Nc1c[nH]nc1C(=O)NC1CCNCC1)c1cc(F)cc(F)c1
remaining binding (binding, competition with immobilised ligand; 1 µM): 91%

c1cncc(-c2cccc(Nc3nccc(NC4CCCCC4)n3)c2)c1
remaining binding (binding, competition with immobilised ligand; 10 µM): 87%

O=C(NCc1ncc(C(F)(F)F)cc1Cl)c1ccc2c(c1)C1(CCS(=O)(=O)CC1)[C@H](C1CC1)N2S(=O)(=O)c1ccc(F)cc1
remaining binding (cell-free assay, competition with immobilised ligand; 1 µM): 86%

F[C@@H]1CCN(c2nccc(-c3cnn4ncccc34)n2)C1
remaining binding (binding; 1 µM): 100%

C[C@@H](c1ccc(-n2cnc3c(N)ncnc32)cc1)N1CCc2nn(C)c(Cc3ccccc3)c2C1=O
remaining binding (binding, competition with immobilised ligand; 0.1 µM): 66%

CS(=O)(=O)c1cc(C2(NC(=O)c3cncc4c3cnn4-c3ccc(F)cc3)CC2)ccn1
remaining binding (cell-free assay, competition with immobilised ligand; 1 µM): 73%

CC1CCCN1c1nccc(-c2cnn3ncccc23)n1 (stereo not shown)
remaining binding (binding; 1 µM): 100%
